The record followed here is ChEMBL document CHEMBL4308921, “Structure-Activity Relationships of Central Nervous System Penetration by Fatty Acid Amide Hydrolase (FAAH)-Targeted Thyromimetic Prodrugs” (ACS Med Chem Lett, 2019).

Data set [1] is described as follows: Tmax in C57BL/6 mouse brain assessed as sobetirome level at 9.15 umol/kg, iv by LC-MS/MS analysis. Format: ADME, organism-based. To be noted: in vivo.
Data set [2] can be described thus: Clearance in C57BL/6 mouse at 9.15 umol/kg, iv by LC-MS/MS analysis. Format: ADME, organism-based. To be noted: in vivo.
Data set [3] is described as follows: Prodrug activation in C57BL/6 mouse brain assessed as FAAH-mediated sobetirome formation at 3.05 umol/kg, ip after 1 hr by LC-MS/MS analysis. Format: organism-based. The settings on record: in vivo.
Data set [4] can be described thus: Brain to serum permeability coefficient, Kp of the compound in C57BL/6 mouse assessed as sobetirome level at 3.05 umol/kg, ip after 1 hr by LC-MS/MS analysis. Format: ADME, organism-based.
Data set [5] in a line: Brain to serum permeability coefficient, Kp of the compound in C57BL/6 mouse assessed as sobetirome level at 9.15 umol/kg, po via gavage measured up to 24 hrs by LC-MS/MS analysis. The format is ADME, organism-based.
Data set [6] can be described thus: Tmax in C57BL/6 mouse serum assessed as sobetirome level at 9.15 umol/kg, iv by LC-MS/MS analysis. Format: ADME, organism-based. The settings on record: in vivo.
For data set [7], the target named is T1, Thyroid hormone receptor beta (Homo sapiens) (UniProt P10828).
T1 sequence (whole entry): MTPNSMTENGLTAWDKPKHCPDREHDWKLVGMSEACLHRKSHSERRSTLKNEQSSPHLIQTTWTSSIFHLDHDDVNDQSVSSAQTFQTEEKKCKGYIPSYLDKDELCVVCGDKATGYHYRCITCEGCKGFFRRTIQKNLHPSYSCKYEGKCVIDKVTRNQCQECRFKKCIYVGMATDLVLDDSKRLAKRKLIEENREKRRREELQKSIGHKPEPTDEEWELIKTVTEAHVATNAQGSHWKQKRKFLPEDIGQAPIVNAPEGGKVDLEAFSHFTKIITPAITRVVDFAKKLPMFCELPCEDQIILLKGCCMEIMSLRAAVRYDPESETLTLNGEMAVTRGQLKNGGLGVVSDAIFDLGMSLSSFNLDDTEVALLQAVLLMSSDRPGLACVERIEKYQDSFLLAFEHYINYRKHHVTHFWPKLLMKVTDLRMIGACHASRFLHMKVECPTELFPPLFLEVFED
Description: Agonist activity at human TRbeta treated at 1 hr post FAAH inhibitor PF-3845 treatment and measured after 24 hrs by cell based luciferase reporter gene assay. The procedure, abridged: (§1)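 A plate-based luciferase reporter assay measured TRα or TRβ activation as dose-response curves, run in the presence of the FAAH inhibitor PF-3845. Data are mean ± SEM, n = 3.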

Data set [8] deals with T2, Thyroid hormone receptor alpha (Homo sapiens) (UniProt P10827).
T2 sequence (whole entry): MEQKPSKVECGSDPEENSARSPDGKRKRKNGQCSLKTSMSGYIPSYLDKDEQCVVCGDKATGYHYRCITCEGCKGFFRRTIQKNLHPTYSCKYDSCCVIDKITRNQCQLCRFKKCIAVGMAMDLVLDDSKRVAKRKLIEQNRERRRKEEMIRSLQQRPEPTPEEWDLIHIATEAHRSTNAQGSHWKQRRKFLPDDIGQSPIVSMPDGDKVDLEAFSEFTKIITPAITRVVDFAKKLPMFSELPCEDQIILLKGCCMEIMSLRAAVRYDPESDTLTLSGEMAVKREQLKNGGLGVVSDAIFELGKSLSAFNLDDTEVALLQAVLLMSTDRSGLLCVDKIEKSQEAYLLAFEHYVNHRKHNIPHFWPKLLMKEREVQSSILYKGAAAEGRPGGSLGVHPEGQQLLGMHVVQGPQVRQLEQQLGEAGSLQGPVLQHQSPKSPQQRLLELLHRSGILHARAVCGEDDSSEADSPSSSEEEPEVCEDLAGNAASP
Description: Agonist activity at human TRalpha treated at 1 hr post FAAH inhibitor PF-3845 treatment and measured after 24 hrs by cell based luciferase reporter gene assay. An outline of the steps:
as §1

Data set [9] is described as follows: AUC (0 to 24 hrs) in C57BL/6 mouse brain assessed as sobetirome level at 9.15 umol/kg, po via gavage by LC-MS/MS analysis. Format: ADME, organism-based. Details: dose 9.15 umol/kg, time < 24 hr, route oral. To be noted: in vivo.
In data set [10] the target is T3, Fatty-acid amide hydrolase 1 (Homo sapiens, UniProt O00519).
T3 sequence (O00519 whole entry): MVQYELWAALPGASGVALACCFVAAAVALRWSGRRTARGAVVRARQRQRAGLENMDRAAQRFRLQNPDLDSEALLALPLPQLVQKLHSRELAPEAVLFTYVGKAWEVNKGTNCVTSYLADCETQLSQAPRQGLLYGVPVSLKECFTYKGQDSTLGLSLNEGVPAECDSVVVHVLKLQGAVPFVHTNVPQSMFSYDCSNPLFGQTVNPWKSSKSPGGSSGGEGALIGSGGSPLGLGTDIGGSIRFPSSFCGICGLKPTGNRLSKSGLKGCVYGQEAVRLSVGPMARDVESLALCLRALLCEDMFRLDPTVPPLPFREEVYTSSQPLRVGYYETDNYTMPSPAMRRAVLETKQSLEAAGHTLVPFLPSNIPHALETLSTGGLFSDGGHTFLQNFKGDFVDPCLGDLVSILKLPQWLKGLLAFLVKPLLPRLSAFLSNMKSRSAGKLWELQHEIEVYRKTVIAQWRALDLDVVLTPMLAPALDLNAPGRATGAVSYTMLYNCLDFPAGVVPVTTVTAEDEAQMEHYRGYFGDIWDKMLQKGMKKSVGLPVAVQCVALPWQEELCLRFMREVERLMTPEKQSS
Description: Prodrug activation in COS7 cells overexpressing human FAAH assessed as FAAH-mediated sobetirome formation by measuring compound hydrolysis rate at 100 uM by LC-MS/MS analysis. The format is cell-based. An outline of the steps:
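Hydrolysis kinetics were measured in homogenate of COS-7 cells overexpressing human FAAH, with prodrug substrate at 100 µM. Rate is given as nmol mg-1 min-1, mean ± SEM, n = 3.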

The nature of data set [11]: Terminal half life in C57BL/6 mouse at 9.15 umol/kg, iv by LC-MS/MS analysis. The settings on record: in vivo, read-out: beta t1/2 (converted). The format is ADME, organism-based.
Data set [12] in a line: Brain to serum permeability coefficient, Kp of the compound in C57BL/6 mouse assessed as sobetirome level at 9.15 umol/kg, iv measured up to 24 hrs by LC-MS/MS analysis. The format is ADME, organism-based.
Data set [13] is described as follows: AUC (0 to 24 hrs) in C57BL/6 mouse brain assessed as sobetirome level at 9.15 umol/kg, iv by LC-MS/MS analysis. The format is ADME, organism-based. Details: dose 9.15 umol/kg, time < 24 hr, route intravenous. To be noted: in vivo.
The nature of data set [14]: Oral bioavailability in C57BL/6 mouse at 9.15 umol/kg administered via gavage by LC-MS/MS analysis. Format: ADME, organism-based. To be noted: in vivo.
Data set [15] can be described thus: Prodrug activation in C57BL/6 mouse serum assessed as FAAH-mediated sobetirome formation at 3.05 umol/kg, ip after 1 hr by LC-MS/MS analysis. The format is organism-based. The settings on record: in vivo.

Activity calls are given as the source filed them. The rule behind the calls is not given here.

With `CNC(=O)COc1cc(C)c(Cc2ccc(O)c(C(C)C)c2)c(C)c1`, the Tmax in data set [1] and in data set [6] was 0.5 h each time. In [2], the clearance was 91.7 mL/min/kg. The results for the Drug uptake in data set [3] and in [15] were 53.1 ng/g and 17.2 ng/g, respectively. Besides, the Kp is reported as 3.17 in data set [4], 0.44 in data set [5] and 0.82 in data set [12]. The outcome in data set [7] and in data set [8] was Active. Moreover, the AUC in data set [9] came to 378 ng·h/g; in data set [13], 694 ng·h/g. The Drug metabolism in data set [10] is 3.2 nmol/mg/min. The half-life in [11] was 8.8 h. The same compound returned a bioavailability in data set [14] of 19.5%.
